{
  "source": "ChEMBL document CHEMBL1687895",
  "about": "“Synthesis and anti-mycobacterial activity of novel amino alcohol derivatives” (Eur J Med Chem, 2011)",
  "key": {"[1]": {"tested_on": "Mycobacterium tuberculosis", "test": "Antibacterial activity against Mycobacterium tuberculosis H37Rv ATCC 27294 after 24 hrs by alamar blue assay", "type": "functional", "settings": "H37Rv ATCC 27294, 24 h", "outline": "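Microplate Alamar Blue assay on M. tuberculosis ATCC 27294 in Middlebrook 7H9 broth, with compounds serially diluted on the plate (final 0.01–20.0). Water in the outer wells limited evaporation. Sealed plates were incubated at 37 C for five days, then a fresh 1:1 Alamar Blue/10% Tween 80 mix was added for 24 h. MIC is the lowest concentration preventing the blue-to-pink change.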"}, "[2]": {"test": "Partition coefficient, log P of the compound", "type": "physicochemical", "settings": "octanol/water", "outline": "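Computed in silico from structure with an online molecular-property calculation server's logP method, not measured by experimental partitioning.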"}},
  "data": [
    {"smiles": "CC(C)(C)OC(=O)N[C@@H](Cc1ccccc1)[C@H](O)CNCc1ccc2c(c1)OCO2", "values": [
      {"measurement": "MIC", "setting": "[1]", "result": 241, "unit": "µM"},
      {"measurement": "logP", "setting": "[2]", "result": 5.15}
    ]},
    {"smiles": "N[C@@H](Cc1ccccc1)[C@H](O)CNCc1ccc2c(c1)OCO2", "values": [
      {"measurement": "MIC", "setting": "[1]", "result": 318, "unit": "µM"},
      {"measurement": "logP", "setting": "[2]", "result": 1.41}
    ]},
    {"smiles": "CC(C)(C)OC(=O)N[C@@H](Cc1ccccc1)[C@H](O)CN(Cc1ccc2c(c1)OCO2)S(=O)(=O)c1ccc(Br)cc1", "values": [
      {"measurement": "MIC", "setting": "[1]", "result": "> 500", "unit": "µM"},
      {"measurement": "logP", "setting": "[2]", "result": 7.11}
    ]},
    {"smiles": "COc1ccc(S(=O)(=O)N(Cc2ccc3c(c2)OCO3)C[C@@H](O)[C@H](Cc2ccccc2)NC(=O)OC(C)(C)C)cc1", "values": [
      {"measurement": "MIC", "setting": "[1]", "result": "> 500", "unit": "µM"},
      {"measurement": "logP", "setting": "[2]", "result": 6.36}
    ]},
    {"smiles": "Cc1ccc(S(=O)(=O)N(Cc2ccc3c(c2)OCO3)C[C@@H](O)[C@H](Cc2ccccc2)NC(=O)OC(C)(C)C)cc1", "values": [
      {"measurement": "MIC", "setting": "[1]", "result": "> 500", "unit": "µM"},
      {"measurement": "logP", "setting": "[2]", "result": 6.75}
    ]},
    {"smiles": "CC(C)(C)OC(=O)N[C@@H](Cc1ccccc1)[C@H](O)CN(Cc1ccc2c(c1)OCO2)S(=O)(=O)c1ccc(F)cc1", "values": [
      {"measurement": "MIC", "setting": "[1]", "result": "> 500", "unit": "µM"},
      {"measurement": "logP", "setting": "[2]", "result": 5.38}
    ]},
    {"smiles": "CC(C)(C)OC(=O)N[C@@H](Cc1ccccc1)[C@H](O)CN(Cc1ccc2c(c1)OCO2)S(=O)(=O)c1ccc([N+](=O)[O-])cc1", "values": [
      {"measurement": "MIC", "setting": "[1]", "result": "> 500", "unit": "µM"},
      {"measurement": "logP", "setting": "[2]", "result": 6.26}
    ]},
    {"smiles": "CC(C)(C)OC(=O)N[C@@H](Cc1ccccc1)[C@H](O)CN(Cc1ccc2c(c1)OCO2)S(=O)(=O)c1ccc(N)cc1", "values": [
      {"measurement": "MIC", "setting": "[1]", "result": "> 500", "unit": "µM"},
      {"measurement": "logP", "setting": "[2]", "result": 6.47}
    ]},
    {"smiles": "N[C@@H](Cc1ccccc1)[C@H](O)CN(Cc1ccc2c(c1)OCO2)S(=O)(=O)c1ccc(Br)cc1", "values": [
      {"measurement": "MIC", "setting": "[1]", "result": 23.5, "unit": "µM"},
      {"measurement": "logP", "setting": "[2]", "result": 3.37}
    ]},
    {"smiles": "COc1ccc(S(=O)(=O)N(Cc2ccc3c(c2)OCO3)C[C@@H](O)[C@@H](N)Cc2ccccc2)cc1", "values": [
      {"measurement": "MIC", "setting": "[1]", "result": 51.6, "unit": "µM"},
      {"measurement": "logP", "setting": "[2]", "result": 2.62}
    ]},
    {"smiles": "Cc1ccc(S(=O)(=O)N(Cc2ccc3c(c2)OCO3)C[C@@H](O)[C@@H](N)Cc2ccccc2)cc1", "values": [
      {"measurement": "MIC", "setting": "[1]", "result": 106, "unit": "µM"},
      {"measurement": "logP", "setting": "[2]", "result": 3.01}
    ]},
    {"smiles": "N[C@@H](Cc1ccccc1)[C@H](O)CN(Cc1ccc2c(c1)OCO2)S(=O)(=O)c1ccc(F)cc1", "values": [
      {"measurement": "MIC", "setting": "[1]", "result": 211, "unit": "µM"},
      {"measurement": "logP", "setting": "[2]", "result": 1.64}
    ]},
    {"smiles": "N[C@@H](Cc1ccccc1)[C@H](O)CN(Cc1ccc2c(c1)OCO2)S(=O)(=O)c1ccc([N+](=O)[O-])cc1", "values": [
      {"measurement": "MIC", "setting": "[1]", "result": "> 500", "unit": "µM"},
      {"measurement": "logP", "setting": "[2]", "result": 2.52}
    ]},
    {"smiles": "CC[C@@H](CO)NCCN[C@@H](CC)CO", "note": "[ETHAMBUTOL]", "values": [
      {"measurement": "MIC", "setting": "[1]", "result": 15.9, "unit": "µM"},
      {"measurement": "logP", "setting": "[2]", "result": 0.35}
    ]}
  ]
}
